Converted amounts (≈) assume the structure as drawn. The source made the active and inactive calls.
What was measured:
Escherichia coli [1] = test: Antimicrobial activity against Escherichia coli ATCC 25922 at 50 ug/disk incubated for 20 +/- 4 hrs by agar disk diffusion method; assay type: functional; conditions: read-out: DIZ
In short: (§1)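 Agar disk diffusion on Mueller-Hinton agar swab-seeded from a 0.5 McFarland inoculum (about 10^8 CFU/ml). Cellulose discs got 50 μg compound (10 μl of 5 g/L in DMSO); a 10 μL DMSO disc was the control. Incubated aerobically at 35 ± 2 °C for 20 ± 4 h, then growth-inhibition diameters measured.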

Kocuria rhizophila = test: Antimicrobial activity against Kocuria rhizophila clinical isolate at 50 ug/disk incubated for 20 +/- 4 hrs by agar disk diffusion method; assay type: functional; conditions: read-out: DIZ; in short: as §1
Enterococcus faecium [2] = test: Synergistic antimicrobial activity against Enterococcus faecium AUS0004 assessed as DIZ at 50 ug/disk incubated for 20 +/- 4 hrs in presence of erythromycin by agar disk diffusion method (reference value: 6 millimeter); assay type: functional; conditions: read-out: DIZ
[3] = test system: Mycolicibacterium fortuitum; test: Antimicrobial activity against Mycobacterium fortuitum clinical isolate at 50 ug/disk incubated for 4 days by agar disk diffusion method; assay type: functional; conditions: 96 h, read-out: DIZ
In short: (§2)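 On MH agar with 5% horse blood, a 0.5 McFarland inoculum was swabbed and discs with 50 μg compound (from 5 g/L in DMSO) were laid down, alongside a DMSO control disc. Incubation was humid and aerobic at 35 ± 2 °C for 4 days, then growth-inhibition diameters were measured.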

HCT-116 = test: Cytotoxicity against human HCT116 cells assessed as decrease in cell viability in MTT assay; assay type: cell-based
In short: (§3)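 Cell viability was measured by MTT on a robotic screening platform. Residual viability was expressed as a percentage of the mean viable cells in DMSO-treated controls. Under 25-30% viability was considered cytotoxic, and IC50 values were derived.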

[4] = test system: Mycobacteroides abscessus; test: Antimicrobial activity against Mycobacterium abscessus clinical isolate at 50 ug/disk incubated for 4 days by agar disk diffusion method; assay type: functional; conditions: 96 h, read-out: DIZ; in short: as §2
Streptococcus pyogenes [5] = test: Antimicrobial activity against Streptococcus pyogenes clinical isolate at 50 ug/disk incubated for 20 +/- 4 hrs by agar disk diffusion method; assay type: functional; conditions: read-out: DIZ
In short: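 Plates of MH + 5% horse blood were swabbed with a 0.5 McFarland inoculum and received discs with 50 μg compound (from 5 g/L in DMSO) plus a 10 μL DMSO control disc. Incubation at 35 ± 2 °C aerobically with 5% CO2 for 20 ± 4 h, then zone diameters measured.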

Acinetobacter baumannii = test: Antimicrobial activity against Acinetobacter baumannii clinical isolate at 50 ug/disk incubated for 20 +/- 4 hrs by agar disk diffusion method; assay type: functional; conditions: read-out: DIZ; in short: as §1
Listeria monocytogenes [6] = test: Antimicrobial activity against Listeria monocytogenes clinical isolate at 50 ug/disk incubated for 20 +/- 4 hrs by agar disk diffusion method; assay type: functional; conditions: read-out: DIZ
In short: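 Disk diffusion on MH agar with 5% horse blood, seeded by swab from a 0.5 McFarland suspension. Discs held 50 μg compound from a 5 g/L DMSO solution, with a DMSO-only control disc. Aerobic incubation at 35 ± 2 °C for 20 ± 4 h; inhibition zone diameter read.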

Streptococcus pyogenes [7] = test: Antimicrobial activity against Streptococcus pyogenes clinical isolate by broth microdilution method; assay type: functional
In short: (§4)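 MICs were set by broth microdilution following EUCAST guidelines, from three independent experiments reported as values or ranges. MICs were measured only where disk-diffusion inhibition diameters were 9 mm or more.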

Bacillus subtilis = test: Antimicrobial activity against Bacillus subtilis clinical isolate at 50 ug/disk incubated for 20 +/- 4 hrs by agar disk diffusion method; assay type: functional; conditions: read-out: DIZ; in short: as §1
Enterococcus faecium [8] = test: Synergistic antimicrobial activity against Enterococcus faecium AUS0004 assessed as DIZ at 50 ug/disk incubated for 20 +/- 4 hrs in presence of ampicillin by agar disk diffusion method (reference value: 6 millimeter); assay type: functional; conditions: read-out: DIZ
Enterococcus faecium [9] = test: Antimicrobial activity against Enterococcus faecium HM1070 at 50 ug/disk incubated for 20 +/- 4 hrs by agar disk diffusion method; assay type: functional; conditions: read-out: DIZ; in short: as §1
MCF7 = test: Cytotoxicity against human MCF7 cells assessed as decrease in cell viability in MTT assay; assay type: cell-based; in short: as §3
Bacteroides fragilis = test: Antimicrobial activity against Bacteroides fragilis ATCC 25285 at 50 ug/disk incubated for 20 +/- 4 hrs by agar disk diffusion method; assay type: functional; conditions: read-out: DIZ
In short: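 Anaerobic disk diffusion: MH agar + 5% horse blood seeded from a 0.5 McFarland swab, with discs of 50 μg compound (10 μl of 5 g/L DMSO solution) and a DMSO control disc. Kept at 35 ± 2 °C under anaerobic conditions for 20 ± 4 h; inhibition diameters recorded.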

Huh-7 = test: Cytotoxicity against human HuH7 cells assessed as decrease in cell viability in MTT assay; assay type: cell-based; in short: as §3
Escherichia coli [10] = test: Antimicrobial activity against TolC deficient Escherichia coli BW25113 by broth microdilution method; assay type: functional
In short: (§5)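 MIC by broth microdilution per EUCAST guidelines, in E. coli BW25113 and its previously described deletion derivative.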

Escherichia coli [11] = test: Antimicrobial activity against Escherichia coli clinical isolate at 50 ug/disk incubated for 20 +/- 4 hrs by agar disk diffusion method; assay type: functional; conditions: read-out: DIZ; in short: as §1
Proteus vulgaris = test: Antimicrobial activity against Proteus vulgaris clinical isolate at 50 ug/disk incubated for 20 +/- 4 hrs by agar disk diffusion method; assay type: functional; conditions: read-out: DIZ; in short: as §1
[12] = test system: Mycobacteroides abscessus; test: Antimicrobial activity against Mycobacterium abscessus clinical isolate by broth microdilution method; assay type: functional; in short: as §4
Clostridium perfringens = test: Antimicrobial activity against Clostridium perfringens clinical isolate at 50 ug/disk incubated for 20 +/- 4 hrs by agar disk diffusion method; assay type: functional; conditions: read-out: DIZ
In short: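 Agar disk diffusion on MH agar with 5% horse blood (MHF), surface-seeded by swab from a 0.5 McFarland inoculum (about 10^8 CFU/ml). Cellulose discs received 10 μl of a 5 g/L DMSO solution (50 μg). A DMSO-only disc served as control. Anaerobic incubation at 35 ± 2 °C for 20 ± 4 h; growth-inhibition diameter measured in mm.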

Listeria monocytogenes [13] = test: Synergistic antimicrobial activity against Listeria monocytogenes clinical isolate assessed as DIZ at 50 ug/disk incubated for 20 +/- 4 hrs in presence of fosfomycin by agar disk diffusion method (reference value: 6 millimeter); assay type: functional; conditions: read-out: DIZ
Morganella morganii = test: Antimicrobial activity against Morganella morganii EB6 clinical isolate at 50 ug/disk incubated for 20 +/- 4 hrs by agar disk diffusion method; assay type: functional; conditions: read-out: DIZ; in short: as §1
Enterococcus faecium [14] = test: Synergistic antimicrobial activity against Enterococcus faecium AUS0004 assessed as DIZ at 50 ug/disk incubated for 20 +/- 4 hrs in presence of gentamicin by agar disk diffusion method (reference value: 17 millimeter); assay type: functional; conditions: read-out: DIZ
Caco-2 = test: Cytotoxicity against human Caco2 cells assessed as decrease in cell viability in MTT assay; assay type: cell-based; in short: as §3
NCI-H727 = test: Cytotoxicity against human NCI-H727 cells assessed as decrease in cell viability in MTT assay; assay type: cell-based; in short: as §3
Escherichia coli [15] = test: Bactericidal activity against TolC deficient Escherichia coli BW25113 by broth microdilution method; assay type: functional
Enterococcus faecalis = test: Synergistic antimicrobial activity against Enterococcus faecalis ATCC 29212 assessed as DIZ at 50 ug/disk incubated for 20 +/- 4 hrs in presence of streptomycin by agar disk diffusion method (reference value: 18 millimeter); assay type: functional; conditions: read-out: DIZ
Enterococcus faecium [16] = test: Antimicrobial activity against Enterococcus faecium AUS0004 by broth microdilution method; assay type: functional; in short: as §4
Enterococcus faecium [17] = test: Synergistic antimicrobial activity against Enterococcus faecium AUS0004 assessed as DIZ at 50 ug/disk incubated for 20 +/- 4 hrs in presence of imipenem by agar disk diffusion method (reference value: 6 millimeter); assay type: functional; conditions: read-out: DIZ
Escherichia coli [18] = test: Antimicrobial activity against Escherichia coli BW25113 by broth microdilution method; assay type: functional; in short: as §5

Row | Compound | zone of inhibition at 50 µg/disc (Escherichia coli [1]) [mm] | zone of inhibition at 50 µg/disc (Kocuria rhizophila) [mm] | zone of inhibition at 50 µg/disc [3] [mm] | IC50 (HCT-116) [µM] | zone of inhibition at 50 µg/disc [4] [mm] | zone of inhibition at 50 µg/disc (Streptococcus pyogenes [5]) [mm] | zone of inhibition at 50 µg/disc (Acinetobacter baumannii) [mm] | zone of inhibition at 50 µg/disc (Listeria monocytogenes [6]) [mm] | MIC (Streptococcus pyogenes [7]) [µg/mL] | zone of inhibition at 50 µg/disc (Bacillus subtilis) [mm] | zone of inhibition at 50 µg/disc (Enterococcus faecium [9]) [mm] | IC50 (MCF7) [µM] | zone of inhibition at 50 µg/disc (Bacteroides fragilis) [mm] | IC50 (Huh-7) [µM] | zone of inhibition at 50 µg/disc (Escherichia coli [11]) [mm] | zone of inhibition at 50 µg/disc (Proteus vulgaris) [mm] | MIC [12] | zone of inhibition at 50 µg/disc (Clostridium perfringens) [mm] | zone of inhibition at 50 µg/disc (Morganella morganii) [mm] | IC50 (Caco-2) [µM] | also measured
1 | O=C(Nc1nnc(-c2ccc(C(F)(F)F)cc2)o1)c1cccc(Cl)c1 | 6 | 30 | 23 | 10 | 9 | 9 | 6 | 28 | 4 to 32 (≈ 10.9 to 87 µM) | 24 | 23 | 15 | 11 | 20 | 6 | 6 | 32 to 64 µg/mL (≈ 87 to 174 µM) | 11 | 6 | 11 | zone of inhibition at 50 µg/disc (Enterococcus faecium [2]): 22 mm; zone of inhibition at 50 µg/disc (Enterococcus faecium [8]): 24 mm; MBC (Escherichia coli [10]): 16 µM (≈ 5.88 µg/mL); MIC (Escherichia coli [10]): 0.25 µM (≈ 0.0919 µg/mL); zone of inhibition at 50 µg/disc (Listeria monocytogenes [13]): 30 mm; zone of inhibition at 50 µg/disc (Enterococcus faecium [14]): 25 mm; IC50 (NCI-H727): 10 µM; MBC (Escherichia coli [15]): 16 µM (≈ 5.88 µg/mL); zone of inhibition at 50 µg/disc (Enterococcus faecalis): 24 mm; MIC (Enterococcus faecium [16]): 0.0625 to 0.25 µg/mL (≈ 0.17 to 0.68 µM); zone of inhibition at 50 µg/disc (Enterococcus faecium [17]): 24 mm; MIC (Escherichia coli [18]): > 128 µM
2 | O=C(Nc1ncc(-c2ccc(F)cc2)o1)c1ccc(Cl)cc1 | 8 | 18 | 12 | 2 | 7 | 6 | 6 | 17 | 32 to 64 (≈ 101 to 202 µM) | 15 | 13 | 4 | 8 | 3 | 6 | 10 | inactive | 6 | 6 | 3 | zone of inhibition at 50 µg/disc (Enterococcus faecium [2]): 12 mm; zone of inhibition at 50 µg/disc (Enterococcus faecium [8]): 13 mm; zone of inhibition at 50 µg/disc (Listeria monocytogenes [13]): 15 mm; zone of inhibition at 50 µg/disc (Enterococcus faecium [14]): 18 mm; zone of inhibition at 50 µg/disc (Enterococcus faecalis): 19 mm; MIC (Enterococcus faecium [16]): 1 to 4 µg/mL (≈ 3.16 to 12.6 µM); zone of inhibition at 50 µg/disc (Enterococcus faecium [17]): 13 mm; MIC (Escherichia coli [18]): > 128 µM
3 | O=C(Nc1nnc(-c2ccc(F)cc2)o1)c1ccc(Cl)cc1 | 6 | 11 | 9 | 17 | 6 | 6 | 6 | 13 | 32 to 64 (≈ 101 to 201 µM) | 12 | 8 | 22 | 6 | 20 | 6 | 6 | 64 µg/mL (≈ 201 µM) | 6 | 6 | 14 | MIC (Escherichia coli [10]): 2 µM (≈ 0.635 µg/mL); IC50 (NCI-H727): 18 µM; MBC (Escherichia coli [15]): > 32 µM; MIC (Enterococcus faecium [16]): 16 µg/mL (≈ 50.4 µM); MIC (Escherichia coli [18]): > 128 µM
4 | O=C(Nc1nnc(-c2ccc(C(F)(F)F)cc2)o1)c1ccc(Cl)nc1 | 6 | 28 | 19 | > 25 | 14 | 10 | 6 | 31 | 32 (≈ 86.8 µM) | 24 | 24 | > 25 | 16 | > 25 | 6 | 8 | 16 to 32 µg/mL (≈ 43.4 to 86.8 µM) | 13 | 6 | > 25 | zone of inhibition at 50 µg/disc (Enterococcus faecium [2]): 22 mm; zone of inhibition at 50 µg/disc (Enterococcus faecium [8]): 24 mm; MIC (Escherichia coli [10]): 1 µM (≈ 0.369 µg/mL); zone of inhibition at 50 µg/disc (Listeria monocytogenes [13]): 29 mm; zone of inhibition at 50 µg/disc (Enterococcus faecium [14]): 25 mm; IC50 (NCI-H727): > 25 µM; MBC (Escherichia coli [15]): > 32 µM; zone of inhibition at 50 µg/disc (Enterococcus faecalis): 22 mm; MIC (Enterococcus faecium [16]): 2 µg/mL (≈ 5.42 µM); zone of inhibition at 50 µg/disc (Enterococcus faecium [17]): 24 mm; MIC (Escherichia coli [18]): > 128 µM

Source: ChEMBL document CHEMBL4364345, “Synthesis and evaluation of 1,3,4-oxadiazole derivatives for development as broad-spectrum antibiotics” (Bioorg Med Chem, 2019)
